Measured values published in ChEMBL document CHEMBL4477216, “Discovery and Optimization of Small Molecule Splicing Modifiers of Survival Motor Neuron 2 as a Treatment for Spinal Muscular Atrophy” (J Med Chem, 2016).

Columns and labels:
Homo sapiens [1] = organism: Homo sapiens; assay: Inhibition of mRNA splicing of human SMN2 exon 7 transfected in HEK293H cells assessed as compound concentration required to increase full-length SMN2 mRNA level by 1.5 times after 24 hrs by RT-qPCR analysis relative to GAPDH; format: cell-based
In short: (§1)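 HEK293H cells stably carrying the SMN2 minigene (exon 6 to 5' exon 8 fused to firefly luciferase) were plated and held for 6 h, then treated 24 h in duplicate at varying concentrations (0.5% DMSO). Full-length minigene mRNA and GAPDH were quantified by TaqMan RT-qPCR using actual PCR efficiencies. Results were normalized to GAPDH and DMSO and expressed as fold change versus DMSO.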

Homo sapiens [2] = organism: Homo sapiens; assay: Inhibition of mRNA splicing of SMN2 exon 7 in GM03813 fibroblasts derived from SMA patient assessed as compound concentration required to increase SMN protein level by 1.5 times after 24 hrs by HTRF assay
Homo sapiens [3] = organism: Homo sapiens; assay: Inhibition of mRNA splicing of SMN2 exon 7 in GM03813 fibroblasts derived from SMA patient assessed as maximum fold increase of SMN protein level by 1.5 times after 24 hrs by HTRF assay relative to control
[4] = Apparent permeability in human Caco2 cells; format: ADME, cell-based; conditions: Caco-2
In short: (§2)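 Bidirectional permeability was measured across a Caco-2 cell monolayer. Papp was reported, and efflux was expressed as the B-A/A-B ratio.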

[5] = Efflux ratio of apparent permeability from basolateral to apical over apical to basolateral side in human Caco2 cells; format: ADME, cell-based; conditions: Caco-2; in short: as §2
[6] = Protein binding in human plasma; format: ADME, cell-free; conditions: read-out: PPB (converted)
[7] = AUC (0 to 6 hrs) in Sprague-Dawley rat at 10 mg/kg, po; format: ADME, organism-based; parameters: dose 10 mg/kg, time < 6 hr, route oral; conditions: in vivo
In short: (§3)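 Male Sprague-Dawley rats got a single oral 10 mg/kg dose as a suspension in 0.5% hydroxypropyl methylcellulose with 0.1% Tween-80. Plasma was sampled at several time points up to 6 h post dose to give AUC0-6h. Total brain concentration was taken at 6 h to give the brain/plasma ratio.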

Homo sapiens [8] = organism: Homo sapiens; assay: Inhibition of mRNA splicing of human SMN2 exon 7 transfected in HEK293H cells assessed as maximum fold of increase in full-length SMN2 mRNA level after 24 hrs by RT-qPCR analysis relative to GAPDH; format: cell-based; in short: as §1
Homo sapiens [9] = organism: Homo sapiens; assay: Inhibition of mRNA splicing of human SMN2 exon 7 transfected in HEK293H cells assessed as compound concentration required to increase full-length SMN2 mRNA level by 1.5 times after 24 hrs by RT-qPCR analysis; format: cell-based; in short: as §1
Homo sapiens [10] = organism: Homo sapiens; assay: Inhibition of mRNA splicing of human SMN2 exon 7 transfected in HEK293H cells assessed as maximum fold of increase in full-length SMN2 mRNA level after 24 hrs by RT-qPCR analysis relative to control; format: cell-based; in short: as §1
[11] = Ratio of drug level in brain to plasma of Sprague-Dawley rat at 10 mg/kg, po measured at 6 hrs; format: ADME, organism-based; conditions: brain and plasma, read-out: BPR; in short: as §3

Row | Compound | EC1.5 (Homo sapiens [1]) [nM] | EC1.5 (Homo sapiens [2]) [nM] | other results
1 | Cc1cn2nc(-c3cc(=O)n4cc(N5CCN[C@@H](C)C5)ccc4n3)cc2c(C)n1 | 19 | 160 | –
2 | COc1ccc(-c2cc3ccc(N4CCNCC4)nc3oc2=O)cc1OC | 8800 | > 10000 | fold change (FC) (Homo sapiens [3]): 1
3 | O=c1oc2cc(N3CCNCC3)ccc2cc1-c1cn2ccncc2n1 | 70 | 120 | –
4 | Cc1cn2cc(-c3cc4ccc(N5CCN[C@@H](C(C)C)C5)cc4oc3=O)nc2c(C)n1 | 23 | 76 | –
5 | O=c1oc2cc(N3CCNCC3)ccc2cc1-c1cn2ccccc2n1 | 380 | > 10000 | fold change (FC) (Homo sapiens [3]): 1.3
6 | Cc1cn2cc(-c3cc4ccc(N5CCN(C)CC5)cc4oc3=O)nc2cn1 | – | 69 | Papp [4]: 27 nm/s; efflux ratio [5]: 0.74; fraction unbound [6]: 0.03; AUC(0-t) at 6 h [7]: < 0.01 µg·h/mL
7 | CCc1nc(C)cn2cc(-c3cc4ccc(N5CCNCC5)cc4oc3=O)nc12 | 10 | 210 | –
8 | Cc1cn2nc(-c3cc(=O)n4cc(C5CCN(C)CC5)ccc4n3)cc2c(C)n1 | 53 | 210 | –
9 | Cc1cn2cc(-c3cc4ccc(N5CCN[C@@H](C)C5)cc4oc3=O)nc2c(C)n1 | 1 | 5 | –
10 | O=c1oc2cc(N3CCCCC3)ccc2cc1-c1nc2ccccc2o1 | > 32000 | – | fold change (FC) (Homo sapiens [8]): 1; EC1.5 (Homo sapiens [9]): > 32 µM; fold change (FC) (Homo sapiens [10]): 1
11 | Cc1cn2cc(-c3cc4ccc(N5CCNCC5)cc4oc3=O)nc2cn1 | 2 | 5 | –
12 | Cc1cn2nc(-c3cc(=O)n4cc(N5CCC(N(C)C)CC5)ccc4n3)cc2c(C)n1 | 20 | 130 | –
13 | Cc1cn2cc(-c3cc4ccc(N5CCNCC5)cc4c(=O)o3)nc2c(C)n1 | 8 | 39 | Papp [4]: 44 nm/s; efflux ratio [5]: 2.6; fraction unbound [6]: 0.1; AUC(0-t) at 6 h [7]: 0.28 µg·h/mL; Kp at 6 h [11]: 0.6
14 | Cc1cn2cc(-c3cc4ccc(N5CCN(CCF)[C@@H](C)C5)cc4oc3=O)nc2c(C)n1 | 37 | 450 | –
15 | Cc1cn2cc(-c3cc4ccc(N5CC[C@H]6CNC[C@H]65)cc4oc3=O)nc2c(C)n1 | 28 | 640 | –
16 | O=c1oc2cc(N3CCOCC3)ccc2cc1-c1nc2ccccc2o1 | > 32000 | – | fold change (FC) (Homo sapiens [8]): 1; EC1.5 (Homo sapiens [9]): > 32 µM; fold change (FC) (Homo sapiens [10]): 1.1
17 | COc1ccc(-c2cc3ccc(N4CCNCC4)cc3c(=O)o2)cc1OC | 80 | 290 | fold change (FC) (Homo sapiens [3]): 1.6
18 | Cc1cn2cc(-c3cc4ccc(N5CCNCC5)cc4oc3=O)cc2c(C)n1 | 4 | 29 | –
19 | Cc1cn2nc(-c3cc4ccc(C5CCN(C)CC5)cc4oc3=O)cc2c(C)n1 | > 10000 | > 10000 | –
20 | O=c1oc2cc(N3CCNCC3)ccc2cc1-c1ccccc1 | > 32000 | > 10000 | fold change (FC) (Homo sapiens [3]): 1
21 | CN(C)c1ccc2cc(-c3nc4ccccc4o3)c(=O)oc2c1 | 22000 | – | fold change (FC) (Homo sapiens [8]): 1.5; EC1.5 (Homo sapiens [9]): > 32 µM; fold change (FC) (Homo sapiens [10]): 1.2
22 | Cc1cc2oc(-c3cc4ccc(N5CCNCC5)cc4oc3=O)cc2c(C)n1 | 1500 | > 10000 | –
23 | Cc1cn2cc(-c3cc4ccc(N5CCN(CCCF)[C@@H](C)C5)cc4oc3=O)nc2c(C)n1 | 19 | 60 | –
24 | Cc1cn2cc(-c3cc4ccc(N5CCN[C@H](C)C5)cc4oc3=O)nc2c(C)n1 | 3 | 13 | –
25 | Cc1cn2cc(-c3cc4ccc(N5CCN(C(C)(C)C)CC5)cc4oc3=O)nc2c(C)n1 | 59 | > 10000 | –
26 | Cc1cc2cc(-c3cc4ccc(N5CCNCC5)cc4oc3=O)oc2c(C)n1 | 4 | 16 | –
27 | Cc1cn2cc(-c3cc(=O)n4cc(N5CCNCC5)ccc4n3)nc2c(C)n1 | 180 | 430 | –
28 | O=c1oc2cc(N3CCNCC3)ccc2cc1-c1nc2ccccc2o1 | 8700 | > 10000 | fold change (FC) (Homo sapiens [8]): 25; EC1.5 (Homo sapiens [9]): 10 µM; fold change (FC) (Homo sapiens [10]): 7; fold change (FC) (Homo sapiens [3]): 1
29 | Cc1cn2cc(-c3cc4ccc(N5CCN(C)[C@@H](C)C5)cc4oc3=O)nc2c(C)n1 | – | 63 | AUC(0-t) at 6 h [7]: 0.26 µg·h/mL; Kp at 6 h [11]: 19
